By IC50 is commonly meant the concentration that gives 50% inhibition. A word on the inhibition: it is the percentage by which the read-out fell short of the control.

Several values for one entry are separate records, joined by “and”; a condition that tells them apart may be missing. Identical values can stand only once. Like-named read-outs stand apart in the source and are kept apart here.

For series [1], the system named is normal human lung fibroblasts (Wi-38). Nature of the series: MTT cytotoxicity assay on normal lung fibroblasts. Format: cell-based. Particulars: for IC50: read-out: Wi-38 IC50.
In series [2] the test system is human NSCLC A549 cells. The series can be described thus: MTT cytotoxicity assay on NSCLC cells. It counts as cell-based. Particulars: for IC50: Mean ± SD, n = 3; for fold more potent than cisplatin: A549 IC50 relative to cisplatin; for SI (ratio of IC50 for healthy and cancer cells): Wi-38 IC50 / A549 IC50. In short, it runs like this: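 Human A549 and Wi-38 fibroblasts (ATCC) grown in DMEM with 10% FBS at 37 °C, 5% CO2. Wi-38 seeded at 5 x10^3 cells/well and given 24 h to attach; A549 run by the same MTT method. […] MTT 5 mg/ml added for 3 h at 37 °C, formazan dissolved in DMSO, A570 read. IC50 derived; SI = Wi-38 IC50/A549 IC50. Mean ± SD, n = 3.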
Background: Tetrazolium assays rely on reduction of a dye to a coloured formazan, in cell work by metabolically active cells.

For series [3], the target named is CaV3.2 (T-type) calcium channels (Homo sapiens, UniProt O95180). The series can be described thus: Whole cell patch-clamp T-type calcium channel block. It counts as cell-based. Particulars: HEK-tsA201, read-out: Block of CaV3.2 (T-type) currents, percentage of inhibition, 10 μM; HEK tsA-201 cells; n = 3. In short, it runs like this: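 Human embryonic kidney tsA-201 (293T) cells transiently transfected to express CaV3.2 T-type channels, then recorded by whole-cell patch clamp. Each test compound applied at 10 µM and block of T-type calcium current measured.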
Chain of CaV3.2 (T-type) calcium channels (O95180 whole entry): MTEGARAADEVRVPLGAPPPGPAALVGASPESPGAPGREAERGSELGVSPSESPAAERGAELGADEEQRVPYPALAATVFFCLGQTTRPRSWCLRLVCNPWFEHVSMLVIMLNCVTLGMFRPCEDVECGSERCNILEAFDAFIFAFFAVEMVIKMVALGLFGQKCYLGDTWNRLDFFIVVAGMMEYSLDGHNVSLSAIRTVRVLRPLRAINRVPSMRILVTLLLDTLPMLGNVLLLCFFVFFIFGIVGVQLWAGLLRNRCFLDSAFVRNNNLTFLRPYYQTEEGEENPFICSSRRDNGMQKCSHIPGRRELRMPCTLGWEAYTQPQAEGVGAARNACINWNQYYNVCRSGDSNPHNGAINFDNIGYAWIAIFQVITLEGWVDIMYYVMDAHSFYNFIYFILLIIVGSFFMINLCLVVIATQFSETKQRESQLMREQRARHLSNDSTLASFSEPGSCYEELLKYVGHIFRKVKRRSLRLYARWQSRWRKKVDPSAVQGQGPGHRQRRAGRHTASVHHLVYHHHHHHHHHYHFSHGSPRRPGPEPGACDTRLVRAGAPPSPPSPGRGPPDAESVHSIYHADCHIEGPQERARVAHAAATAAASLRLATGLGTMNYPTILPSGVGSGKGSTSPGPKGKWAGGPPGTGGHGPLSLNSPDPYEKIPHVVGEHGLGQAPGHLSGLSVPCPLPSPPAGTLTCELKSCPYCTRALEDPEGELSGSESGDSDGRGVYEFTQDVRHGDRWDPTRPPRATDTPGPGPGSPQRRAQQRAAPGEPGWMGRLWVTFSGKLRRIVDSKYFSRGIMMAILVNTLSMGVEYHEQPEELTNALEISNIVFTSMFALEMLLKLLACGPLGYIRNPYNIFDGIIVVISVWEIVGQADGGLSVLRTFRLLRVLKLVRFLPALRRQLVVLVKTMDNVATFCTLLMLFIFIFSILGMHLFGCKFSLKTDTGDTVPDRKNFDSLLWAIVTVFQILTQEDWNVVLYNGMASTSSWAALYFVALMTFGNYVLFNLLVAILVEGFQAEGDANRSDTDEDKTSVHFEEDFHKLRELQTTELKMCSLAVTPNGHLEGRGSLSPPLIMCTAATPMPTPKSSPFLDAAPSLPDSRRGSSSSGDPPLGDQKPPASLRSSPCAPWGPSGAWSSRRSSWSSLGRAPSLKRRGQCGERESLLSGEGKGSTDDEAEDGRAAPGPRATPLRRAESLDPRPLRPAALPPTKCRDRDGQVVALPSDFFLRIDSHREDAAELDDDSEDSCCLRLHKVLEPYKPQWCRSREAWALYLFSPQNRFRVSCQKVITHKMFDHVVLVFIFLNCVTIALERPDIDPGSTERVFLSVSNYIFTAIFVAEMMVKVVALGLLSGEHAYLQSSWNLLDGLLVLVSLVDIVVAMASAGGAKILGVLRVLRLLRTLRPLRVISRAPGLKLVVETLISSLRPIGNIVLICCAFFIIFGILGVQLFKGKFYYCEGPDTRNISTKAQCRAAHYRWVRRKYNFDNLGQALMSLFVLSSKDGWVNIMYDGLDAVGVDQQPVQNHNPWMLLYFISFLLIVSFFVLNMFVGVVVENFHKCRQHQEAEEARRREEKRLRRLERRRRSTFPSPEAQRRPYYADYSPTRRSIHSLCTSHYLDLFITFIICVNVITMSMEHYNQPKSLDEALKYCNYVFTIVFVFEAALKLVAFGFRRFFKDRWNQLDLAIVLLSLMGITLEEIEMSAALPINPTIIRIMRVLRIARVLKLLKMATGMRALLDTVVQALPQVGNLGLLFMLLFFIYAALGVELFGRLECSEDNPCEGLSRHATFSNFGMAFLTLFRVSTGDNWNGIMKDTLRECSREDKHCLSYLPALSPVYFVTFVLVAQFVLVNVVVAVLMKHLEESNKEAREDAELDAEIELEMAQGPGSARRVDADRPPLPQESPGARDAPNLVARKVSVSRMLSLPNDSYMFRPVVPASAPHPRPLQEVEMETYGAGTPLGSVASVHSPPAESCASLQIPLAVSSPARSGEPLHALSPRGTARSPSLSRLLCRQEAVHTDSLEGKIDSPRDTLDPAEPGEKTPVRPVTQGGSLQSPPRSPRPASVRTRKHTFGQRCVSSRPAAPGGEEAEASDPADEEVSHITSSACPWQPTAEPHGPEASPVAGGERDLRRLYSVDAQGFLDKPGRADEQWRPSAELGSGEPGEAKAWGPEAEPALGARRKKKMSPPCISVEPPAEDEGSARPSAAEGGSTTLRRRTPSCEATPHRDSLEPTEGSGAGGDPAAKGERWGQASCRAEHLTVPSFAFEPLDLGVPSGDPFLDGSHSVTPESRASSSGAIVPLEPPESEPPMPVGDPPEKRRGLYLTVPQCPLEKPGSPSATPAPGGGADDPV

Series [4] addresses MMP-9 (Homo sapiens, UniProt P14780). Nature of the series: In vitro MMP-9 inhibition assay. Format: biochemical. In short, it runs like this:
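Commercial MMP-9 inhibitor assay kit, run per the manufacturer's instructions. Test compounds were assayed at 0.5 µM alongside the broad-spectrum hydroxamate MMP inhibitor NNGH as reference. For selectivity, MMP-2 inhibition was measured with a colorimetric MMP-2 inhibitor screening kit at the same 0.5 µM, also per the manufacturer's instructions.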

Series [5] in a line: DPPH radical scavenging assay. Particulars: n = 3; for DPPH radical scavenging %: 12 h, dark. The essentials:
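Test compound dissolved in 1:1 water:DMSO (v/v), then mixed with an equal volume of 0.6 mM DPPH in absolute ethanol, giving final 500, 250, 125, 100, 62.5 and 31.25 µg/mL. Kept 12 h at room temperature in complete darkness. Absorbance read at 517 nm. Inhibition % taken from control (A0) versus compound (A1) absorbance, IC50 then calculated. Mean ± SD, n = 3.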
(Loss of DPPH colour is used to gauge radical scavenging.)

The subject of series [6] is A549 cells. Nature of the series: Combination studies with cisplatin. It counts as cell-based, human.
[7] abbreviates: Homo sapiens, A549, 72 h, read-out: A549 IC50, MTT, 72 h.

Chain of MMP-9 (P14780 94-707): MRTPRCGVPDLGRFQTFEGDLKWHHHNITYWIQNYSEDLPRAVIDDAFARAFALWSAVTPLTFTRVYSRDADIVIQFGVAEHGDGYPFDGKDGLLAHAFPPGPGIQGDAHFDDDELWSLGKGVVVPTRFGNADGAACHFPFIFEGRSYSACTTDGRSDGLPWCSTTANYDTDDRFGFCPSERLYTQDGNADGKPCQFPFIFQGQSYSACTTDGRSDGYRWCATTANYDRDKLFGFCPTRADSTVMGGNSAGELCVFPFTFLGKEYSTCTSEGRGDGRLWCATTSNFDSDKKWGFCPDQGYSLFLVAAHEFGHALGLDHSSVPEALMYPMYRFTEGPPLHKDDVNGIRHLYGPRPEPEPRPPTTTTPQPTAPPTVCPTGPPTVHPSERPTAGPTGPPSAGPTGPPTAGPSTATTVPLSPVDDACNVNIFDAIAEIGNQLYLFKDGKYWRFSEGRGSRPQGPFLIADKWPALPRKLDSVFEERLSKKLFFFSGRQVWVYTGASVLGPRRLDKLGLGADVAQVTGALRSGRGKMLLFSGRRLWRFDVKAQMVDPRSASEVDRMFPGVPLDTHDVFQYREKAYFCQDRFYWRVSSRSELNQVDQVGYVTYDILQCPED

On to `N.N.[Cl][Pt][Cl]` [Cisplatin, reference compound], for which the IC50 in series [1] (MTT, 72 h, Mean ± SD, n = 3) was determined as 1330 ± 82 nM; in series [2] (read-out: A549 IC50, MTT, 72 h) it was 586 ± 30 nM.
Consider `[N-]=[N+]=NCC(=O)Nc1nc(-c2ccccc2)cs1` [Compound 3, 2-Azido-N-(4-phenylthiazol-2-yl)acetamide], for which the IC50 in series [1] (Homo sapiens, WI-38, 72 h) turned out to be 1728 ± 3 nM; in series [2] (setting [7]), 74.4 nM; in series [2] (read-out: A549 IC50, MTT, 72 h), 74 ± 4 nM. In addition, in series [1] (MTT, 72 h, Mean ± SD, n = 3), the “Wi-38 EC100 (effective safe concentration at 100% cell viability)” value is 429 nM and 429 ± 32 nM. For the same compound, in series [2], the “fold more potent than cisplatin” value was ~8 fold.
For `O=C(Cn1cc(CO)nn1)Nc1nc(-c2ccccc2)cs1` [Compound 4, 2-[4-(Hydroxymethyl)-1H-1,2,3-triazol-1-yl]-N-(4-phenylthiazol-2-yl)acetamide], the IC50 in series [1] (Homo sapiens, WI-38, 72 h) was 249 ± 2 nM; in series [2] (setting [7]) it was 268 ± 2 nM. In series [1] (MTT, 72 h, Mean ± SD, n = 3), the “Wi-38 EC100 (effective safe concentration at 100% cell viability)” value came to 58 ± 4 nM. In series [3], the inhibition at 10 µM is ~60%.
Turning to `O=Cc1cn(CC(=O)Nc2nc(-c3ccccc3)cs2)nn1` [Compound 5, 2–(4-Formyl-1H-1,2,3-triazol-1-yl)-N-(4-phenylthiazol-2-yl)acetamide], the IC50 in series [1] (Homo sapiens, WI-38, 72 h) turned out to be 243 ± 14 nM; in series [2] (setting [7]), 112 nM. In addition, the “Wi-38 EC100 (effective safe concentration at 100% cell viability)” value in series [1] (MTT, 72 h, Mean ± SD, n = 3) was determined as 78 ± 4 nM. Further, in series [3], the inhibition at 10 µM amounted to 20%.
Regarding `CC(=O)C=Cc1cn(CC(=O)Nc2nc(-c3ccccc3)cs2)nn1` [Compound 6a, 2-[4–(3-Oxobut-1-en-1-yl)-1H-1,2,3-triazol-1-yl]-N-(4-phenylthiazol-2-yl)acetamide], the IC50 turned out to be 1920 ± 212 nM in series [1] (Homo sapiens, WI-38, 72 h) and 82 ± 5 nM in series [2] (setting [7]). For the same compound, the “Wi-38 EC100 (effective safe concentration at 100% cell viability)” value in series [1] (MTT, 72 h, Mean ± SD, n = 3) was 460 nM and 460 ± 110 nM.
Take `O=C(Cn1cc(C=CC(=O)c2ccc(F)cc2)nn1)Nc1nc(-c2ccccc2)cs1` [Compound 6d, 2-{4-[3–(4-Fluorophenyl)-3-oxoprop-1-en-1-yl]-1H-1,2,3-triazol-1-yl}-N-(4-phenylthiazol-2-yl)acetamide]: the IC50 in series [1] (Homo sapiens, WI-38, 72 h) worked out at 255 ± 3 nM; in series [2] (setting [7]) it was 21 ± 1 nM; in series [4], 90 ± 10 nM. The “Wi-38 EC100 (effective safe concentration at 100% cell viability)” value in series [1] (MTT, 72 h, Mean ± SD, n = 3) is on record as 138 ± 9 nM. The “fold more potent than cisplatin” value in series [2] was determined as 27 fold. The inhibition at 10 µM in series [3] was ~60%. Also, in series [4] (MMP-9 over MMP-2, 0.5 μM), the “selectivity to MMP-9 over MMP-2 (SI)” value was 2.4. In series [4] (read-out: MMP-9 % Inhibition (0.5 μM)), the inhibition at 0.5 µM came to 96.2 ± 0.6%. For the same compound, in series [4] (relative to NNGH), the “fold more active than NNGH (MMP-9 IC50)” value is on record as ~4 fold. The results for the “DPPH radical scavenging %” value in series [5] (250 µg/mL) and in series [5] (500 µg/mL) were 70.9 ± 6.6% and 85.4 ± 7.9%, respectively. Further, the “DPPH radical scavenging IC50” value in series [5] (Mean ± SD) came to 146.9 ± 22.54 µg/mL. The “lowering of combination IC50 compared to cisplatin as single agent” value in series [6] (6d combined with cisplatin) is > 72.3% and > 72.32%. Also, the “dose reduction index (DRI) for cisplatin” value in series [6] (6d with cisplatin at IC50 doses) was determined as 6.89 folds. Further, the “combination index (CI)” value in series [6] (6d with cisplatin, CI < 1 synergistic) was 0.69 ± 0.05 and 0.69.
Take `Cc1ccc(C2=NNC(c3cn(CC(=O)Nc4nc(-c5ccccc5)cs4)nn3)C2)cc1` (stereo not shown) [Compound 7c, 2-{4-[3-(p-tolyl)-4,5-dihydro-1H-pyrazol-5-yl]-1H-1,2,3-triazol-1-yl}-N-(4-phenylthiazol-2-yl)acetamide]: the IC50 in series [1] (Homo sapiens, WI-38, 72 h) amounted to 230 ± 5 nM; in series [2] (setting [7]) it was 200 ± 6 nM. Besides, in series [1] (MTT, 72 h, Mean ± SD, n = 3), the “Wi-38 EC100 (effective safe concentration at 100% cell viability)” value is recorded as 51 ± 7 nM. The “SI (ratio of IC50 for healthy and cancer cells)” value in series [2] was determined as 1.15.
In the same order, the values of `O=C(Cn1cc(C2CC(c3ccc(F)cc3)=NN2)nn1)Nc1nc(-c2ccccc2)cs1` (stereo not shown) [Compound 7d, 2-{4-[3–(4-Fluorophenyl)-4,5-dihydro-1H-pyrazol-5-yl]-1H-1,2,3-triazol-1-yl}-N-(4-phenylthiazol-2-yl)acetamide] are 1300 ± 31 nM, 425 ± 17 nM, 108 ± 15 nM and 3.05.
In the case of `O=C(C=Cc1cn(CC(=O)Nc2nc(-c3ccccc3)cs2)nn1)C=Cc1cn(CC(=O)Nc2nc(-c3ccccc3)cs2)nn1` [Compound 8, 2,2’-[(3-Oxopenta-1,4-diene-1,5-diyl)bis(1H-1,2,3-triazole-4,1-diyl)]bis(N-(4-phenylthiazol-2-yl)acetamide)], the IC50 in series [1] (Homo sapiens, WI-38, 72 h) was found to be 108 ± 3 nM; in series [2] (setting [7]) it was 116 ± 1 nM. The “Wi-38 EC100 (effective safe concentration at 100% cell viability)” value in series [1] (MTT, 72 h, Mean ± SD, n = 3) stood at 38 ± 2 nM.
Take `COc1ccc(S(=O)(=O)N(CC(=O)NO)CC(C)C)cc1` [NNGH, reference compound]: the “MMP-9 % Inhibition (0.5 μM)” value in series [4] (0.5 μM, Mean ± SD, n = 2) is on record as 56.8 ± 0.8%. For the same compound, in series [4] (read-out: MMP-9 IC50, Mean ± SD, n = 2), the IC50 was found to be 350 ± 10 nM.

These data come from article PMC11328607 (Journal of Enzyme Inhibition and Medicinal Chemistry, 2024).
